Results: ChEMBL document CHEMBL1921778, “Rational design and synthesis of aminopiperazinones as β-secretase (BACE) inhibitors” (Bioorg Med Chem Lett, 2011)
The source made the active and inactive calls. No cut-off for these calls is given here.

What was measured:
[1] = Dissociation constant, pKa of the compound; format: physicochemical
[2] = molecular target: T1, Beta-secretase 1 (Homo sapiens, UniProt P56817); experiment: Inhibition of human BACE1-mediated amyloid beta 42 secretion in human SKNBE2 cells expressing human APP695 after 18 hrs by sandwich alphalisa assay; format: cell-based
T1 sequence (P56817 whole entry): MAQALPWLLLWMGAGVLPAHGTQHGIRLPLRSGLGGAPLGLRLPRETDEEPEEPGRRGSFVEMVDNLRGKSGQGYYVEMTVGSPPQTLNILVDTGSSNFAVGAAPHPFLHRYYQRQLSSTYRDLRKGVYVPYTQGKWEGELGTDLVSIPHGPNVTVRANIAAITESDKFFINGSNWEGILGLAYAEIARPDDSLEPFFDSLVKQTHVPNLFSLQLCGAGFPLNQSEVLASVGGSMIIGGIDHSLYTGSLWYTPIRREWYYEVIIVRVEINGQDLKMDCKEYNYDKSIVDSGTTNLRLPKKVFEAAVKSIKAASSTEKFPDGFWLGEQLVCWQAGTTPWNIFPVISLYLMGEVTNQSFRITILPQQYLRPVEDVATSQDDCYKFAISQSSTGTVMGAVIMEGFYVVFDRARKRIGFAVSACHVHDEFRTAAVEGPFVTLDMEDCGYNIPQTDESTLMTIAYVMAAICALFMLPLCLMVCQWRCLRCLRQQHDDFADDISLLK

[3] = molecular target: T1, Beta-secretase 1; experiment: Inhibition of human BACE1-mediated amyloid beta TOT secretion in human SKNBE2 cells expressing human APP695 after 18 hrs by sandwich alphalisa assay; format: cell-based
Procedure, shortened: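 SKNBE2 human neuroblastoma cells expressing wild-type hAPP695 exposed to diluted compound for 18 h; secreted AβTOT in medium quantified by sandwich AlphaLISA using biotinylated AbN/25 on streptavidin beads and 4G8 detection antibody.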

[4] = molecular target: T1, Beta-secretase 1; experiment: Inhibition of human recombinant BACE1 using fluorescent Mca-Ser-Glu-Val-Asn-Leu-Asp-Ala-Glu-Phe-Lys(Dnp)-OH peptide as substrate after 1 hr by spectroflurorimeter analysis
[5] = Plasma concentration in mouse at 30 mg/kg, sc after 4 hrs; format: ADME, organism-based; parameters: dose 30 mg/kg, route subcutaneous
Procedure, shortened: (§1)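 Mice dosed subcutaneously; brain and plasma drug levels measured at 1, 2 and 4 h post-dose, brain in ng/g, plasma in ng/ml.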

[6] = Drug uptake in mouse brain at 30 mg/kg, sc after 2 hrs; format: ADME, organism-based; parameters: dose 30 mg/kg, route subcutaneous; conditions: read-out: Drug uptake; procedure, shortened: as §1
[7] = Plasma concentration in mouse at 30 mg/kg, sc after 2 hrs; format: ADME, organism-based; parameters: dose 30 mg/kg, route subcutaneous; procedure, shortened: as §1
[8] = system: Mus musculus; experiment: Antialzheimer activity in CD1 mouse brain assessed as reduction of amyloid beta TOT production at 30 mg/kg, sc after 1 hr using fluorogenic peroxidase as substrate by ELISA; format: functional; parameters: scale not given: the % may be the effect or the level left; conditions: route subcutaneous
Procedure, shortened: (§2)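 Male CD1 mice (22-28 g), fasted overnight, given single subcutaneous dose in 20% hydroxypropyl β-cyclodextrin; vehicle/untreated controls. Soluble AβTOT by sandwich ELISA (capture JRF/rAb/2, biotinylated 4G8), Aβ1-40 standards 10000–0.3 pg/ml, overnight 4 °C, QuantaBlu fluorogenic read-out.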

[9] = Drug uptake in mouse brain at 30 mg/kg, sc after 4 hrs; format: ADME, organism-based; parameters: dose 30 mg/kg, route subcutaneous; conditions: read-out: Drug uptake; procedure, shortened: as §1
[10] = Plasma concentration in mouse at 30 mg/kg, sc after 1 hr; format: ADME, organism-based; parameters: dose 30 mg/kg, route subcutaneous; procedure, shortened: as §1
[11] = Drug uptake in mouse brain at 30 mg/kg, sc after 1 hr; format: ADME, organism-based; parameters: dose 30 mg/kg, route subcutaneous; conditions: read-out: Drug uptake; procedure, shortened: as §1
[12] = Drug uptake in mouse brain at 60 mg/kg, sc after 1 hr; format: ADME, organism-based; parameters: dose 60 mg/kg, route subcutaneous; conditions: read-out: Drug uptake; procedure, shortened: as §1
[13] = Plasma concentration in mouse at 60 mg/kg, sc after 4 hrs; format: ADME, organism-based; parameters: dose 60 mg/kg, route subcutaneous; procedure, shortened: as §1
[14] = Drug uptake in mouse brain at 60 mg/kg, sc after 2 hrs; format: ADME, organism-based; parameters: dose 60 mg/kg, route subcutaneous; conditions: read-out: Drug uptake; procedure, shortened: as §1
[15] = Plasma concentration in mouse at 60 mg/kg, sc after 1 hr; format: ADME, organism-based; parameters: dose 60 mg/kg, route subcutaneous; procedure, shortened: as §1
[16] = system: Mus musculus; experiment: Antialzheimer activity in CD1 mouse brain assessed as reduction of amyloid beta TOT production at 60 mg/kg, sc after 1 hr using fluorogenic peroxidase as substrate by ELISA; format: functional; parameters: scale not given: the % may be the effect or the level left; conditions: route subcutaneous; procedure, shortened: as §2
[17] = Drug uptake in mouse brain at 60 mg/kg, sc after 4 hrs; format: ADME, organism-based; parameters: dose 60 mg/kg, route subcutaneous; conditions: read-out: Drug uptake; procedure, shortened: as §1
[18] = system: Mus musculus; experiment: Antialzheimer activity in CD1 mouse brain assessed as reduction of amyloid beta TOT production at 60 mg/kg, sc after 4 hrs using fluorogenic peroxidase as substrate by ELISA; format: functional; parameters: scale not given: the % may be the effect or the level left; conditions: route subcutaneous; procedure, shortened: as §2
[19] = system: Mus musculus; experiment: Antialzheimer activity in CD1 mouse brain assessed as reduction of amyloid beta TOT production at 60 mg/kg, sc after 2 hrs using fluorogenic peroxidase as substrate by ELISA; format: functional; parameters: scale not given: the % may be the effect or the level left; conditions: route subcutaneous; procedure, shortened: as §2
[20] = Plasma concentration in mouse at 60 mg/kg, sc after 2 hrs; format: ADME, organism-based; parameters: dose 60 mg/kg, route subcutaneous; procedure, shortened: as §1
[21] = system: Mus musculus; experiment: Antialzheimer activity in CD1 mouse brain assessed as reduction of amyloid beta TOT production at 30 mg/kg, sc after 2 hrs using fluorogenic peroxidase as substrate by ELISA; format: functional, organism-based; parameters: dose 30 mg/kg; procedure, shortened: as §2
[22] = system: Mus musculus; experiment: Antialzheimer activity in CD1 mouse brain assessed as reduction of amyloid beta TOT production at 30 mg/kg, sc after 4 hrs using fluorogenic peroxidase as substrate by ELISA; format: functional, organism-based; parameters: dose 30 mg/kg; procedure, shortened: as §2

| pKa [1] | IC50 [2] [nM] | IC50 [3] [nM] | IC50 [4] [nM] | Compound | other results |
| --- | --- | --- | --- | --- | --- |
| < 8 | – | – | – | CN1CC(N)=N[C@@](C)(c2cccc(NC(=O)c3ccc(Cl)cn3)c2)C1=O | – |
| < 8 | 68 | 79 | 1380 | CN1CC(N)=NC(C)(c2cccc(NC(=O)c3ccc(C(F)(F)F)cn3)c2)C1=O (stereo not given) | – |
| < 8 | 186 | 151 | 813 | CN1CC(N)=NC(C)(c2cccc(NC(=O)c3ccc(C#N)cn3)c2)C1=O (stereo not given) | – |
| < 8 | – | – | – | CN1CC(N)=N[C@](C)(c2cccc(NC(=O)c3ccc(Cl)cn3)c2)C1=O | – |
| 7.8 | – | – | – | CN1CC(N)=NC(C)(c2cccc(NC(=O)c3ccc(Cl)cn3)c2)C1=O (racemic) | concentration at 4 h [5]: 439 ng/mL; concentration at 2 h [6]: 123 ng/g; concentration at 2 h [7]: 1710 ng/mL; concentration at 4 h [9]: 90 ng/g; concentration at 1 h [10]: 4630 ng/mL; concentration at 1 h [11]: 184 ng/g |

Further lines, the compound ahead of its results:

| Compound | pKa [1] | IC50 [2] [nM] | IC50 [3] [nM] | IC50 [4] [nM] | other results |
| --- | --- | --- | --- | --- | --- |
| CN1CC(C)(c2cccc(NC(=O)c3ccc(Cl)cn3)c2)N=C(N)C1=O (single isomer, unassigned; enantiomer 1) | 7.6 | > 10000 | > 10000 | > 30000 | – |
| CN1CC(C)(c2cc(NC(=O)c3ccc(Cl)cn3)ccc2F)N=C(N)C1=O (single isomer, unassigned; enantiomer 1) | < 8 | – | – | – | – |
| CN1CC(C)(c2cccc(NC(=O)c3ccc(Cl)cn3)c2)N=C(N)C1=O (racemic) [listing 1 of 2 here] | – | 115 | 107 | 550 | concentration at 4 h [5]: 200 ng/mL; concentration at 2 h [6]: 157 ng/g; concentration at 2 h [7]: 461 ng/mL; Activity [8]: 34%; concentration at 4 h [9]: 20.5 ng/g; concentration at 1 h [10]: 993 ng/mL; concentration at 1 h [11]: 614 ng/g |
| CN1CC(C)(c2cccc(NC(=O)c3ccc(Cl)cn3)c2)N=C(N)C1=O (single isomer, unassigned; enantiomer 2) | – | 83 | 85 | 295 | – |
| Cc1cnc(C(=O)Nc2cccc(C3(C)N=C(N)CN(C)C3=O)c2)cn1 (stereo not given) | < 8 | 1260 | 1150 | 7080 | – |
| CN1CC(C)(c2cc(NC(=O)c3ccc(Cl)cn3)ccc2F)N=C(N)C1=O (single isomer, unassigned; enantiomer 2) | – | – | – | – | concentration at 1 h [12]: 8080 ng/g; concentration at 4 h [13]: 270 ng/mL; concentration at 2 h [14]: 3340 ng/g; concentration at 1 h [15]: 7140 ng/mL; Activity [16]: 48%; concentration at 4 h [17]: 347 ng/g; Activity [18]: 73%; Activity [19]: 67%; concentration at 2 h [20]: 2460 ng/mL |
| CN1CC(C)(c2cccc(NC(=O)c3ccc(Cl)cn3)c2)N=C(N)C1=O (racemic) [listing 2 of 2 here] | – | – | – | – | Activity [21]: inactive; Activity [22]: inactive |
